Legend:
[1] = Half life in Sprague-Dawley rat at 10 mg/kg, po; assay type: ADME, organism-based; parameters: dose 10 mg/kg, route oral; details: in vivo
Method in brief: (§1)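 Male Sprague-Dawley rats dosed intravenously (3 mg/kg) and orally (10 mg/kg). PK parameters came from non-compartmental analysis of plasma concentration vs time curves.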

[2] = target: T1, Alpha-1A adrenergic receptor (Homo sapiens, UniProt P35348); assay: Inhibition of alpha1A adrenergic receptor
T1 sequence (P35348 whole entry): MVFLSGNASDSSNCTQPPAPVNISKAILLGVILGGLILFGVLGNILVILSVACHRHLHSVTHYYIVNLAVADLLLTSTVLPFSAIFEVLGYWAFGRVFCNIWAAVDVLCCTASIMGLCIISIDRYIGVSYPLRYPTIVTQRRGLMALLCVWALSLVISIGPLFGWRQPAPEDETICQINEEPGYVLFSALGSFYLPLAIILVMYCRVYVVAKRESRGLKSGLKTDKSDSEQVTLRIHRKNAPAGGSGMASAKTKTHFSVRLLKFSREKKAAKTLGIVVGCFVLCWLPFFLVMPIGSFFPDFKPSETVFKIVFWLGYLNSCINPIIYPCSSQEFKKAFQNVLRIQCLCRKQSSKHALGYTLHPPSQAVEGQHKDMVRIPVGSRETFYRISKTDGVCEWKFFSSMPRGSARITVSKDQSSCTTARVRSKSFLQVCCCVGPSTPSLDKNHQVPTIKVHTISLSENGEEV
Method in brief: (§2)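 Radioligand competition binding, run first as a single-concentration broad screen at […], then as concentration-response for follow-up targets, with the reference compound tested in parallel. Specific binding is total minus binding in excess unlabelled ligand, expressed as % of control specific binding. IC50 and Hill coefficient come from non-linear Hill-equation regression of competition curves built from mean replicate values.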

[3] = target: T2, Alpha-2A adrenergic receptor (Homo sapiens, UniProt P08913); assay: Inhibition of alpha2A adrenergic receptor; method in brief: as §2
T2 sequence (P08913 whole entry): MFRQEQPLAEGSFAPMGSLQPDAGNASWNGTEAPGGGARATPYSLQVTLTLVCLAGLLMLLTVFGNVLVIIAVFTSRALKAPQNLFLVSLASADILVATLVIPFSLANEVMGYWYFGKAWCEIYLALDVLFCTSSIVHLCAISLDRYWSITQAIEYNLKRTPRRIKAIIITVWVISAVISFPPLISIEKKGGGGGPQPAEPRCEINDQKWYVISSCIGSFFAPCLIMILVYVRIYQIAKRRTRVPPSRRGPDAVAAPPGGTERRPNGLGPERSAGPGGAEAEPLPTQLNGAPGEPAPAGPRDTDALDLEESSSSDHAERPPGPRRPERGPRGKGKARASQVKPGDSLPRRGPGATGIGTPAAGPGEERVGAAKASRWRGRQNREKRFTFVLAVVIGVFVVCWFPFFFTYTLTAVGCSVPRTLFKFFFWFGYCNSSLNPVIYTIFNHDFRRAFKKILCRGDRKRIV

[4] = target: T3, Alpha-2C adrenergic receptor (Homo sapiens, UniProt P18825); assay: Inhibition of alpha2C adrenergic receptor; method in brief: as §2
T3 sequence (P18825 whole entry): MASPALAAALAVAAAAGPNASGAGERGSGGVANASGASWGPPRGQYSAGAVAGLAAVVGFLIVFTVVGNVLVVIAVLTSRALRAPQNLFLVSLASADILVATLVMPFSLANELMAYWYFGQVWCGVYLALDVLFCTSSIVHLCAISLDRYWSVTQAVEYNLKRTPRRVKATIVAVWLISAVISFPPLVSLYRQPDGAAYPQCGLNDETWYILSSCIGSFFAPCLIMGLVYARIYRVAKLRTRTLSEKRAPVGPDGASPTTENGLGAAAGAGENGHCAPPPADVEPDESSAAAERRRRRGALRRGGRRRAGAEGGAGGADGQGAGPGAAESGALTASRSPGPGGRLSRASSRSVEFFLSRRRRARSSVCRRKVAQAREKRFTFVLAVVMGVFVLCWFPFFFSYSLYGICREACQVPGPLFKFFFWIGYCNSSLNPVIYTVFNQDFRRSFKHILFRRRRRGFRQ

[5] = target: T4, Muscarinic acetylcholine receptor M2 (Homo sapiens, UniProt P08172); assay: Inhibition of muscarinic M2 receptor; method in brief: as §2
T4 sequence (P08172 whole entry): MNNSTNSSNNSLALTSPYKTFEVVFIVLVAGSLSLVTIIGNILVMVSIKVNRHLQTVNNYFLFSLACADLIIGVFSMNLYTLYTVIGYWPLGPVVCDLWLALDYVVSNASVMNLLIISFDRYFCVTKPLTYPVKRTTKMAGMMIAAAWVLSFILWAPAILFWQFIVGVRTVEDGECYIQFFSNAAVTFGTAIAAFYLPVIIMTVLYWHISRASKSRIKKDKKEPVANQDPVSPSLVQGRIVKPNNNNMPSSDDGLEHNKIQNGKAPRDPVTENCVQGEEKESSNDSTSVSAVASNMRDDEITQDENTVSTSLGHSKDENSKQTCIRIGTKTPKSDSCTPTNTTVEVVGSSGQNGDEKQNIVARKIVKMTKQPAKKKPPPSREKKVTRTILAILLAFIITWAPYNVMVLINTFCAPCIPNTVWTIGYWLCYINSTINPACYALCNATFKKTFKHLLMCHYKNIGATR

[6] = target: Muscarinic acetylcholine receptor M3 (Homo sapiens, UniProt P20309); assay: Inhibition of muscarinic M3 receptor; method in brief: as §2
[7] = Cmax in Sprague-Dawley rat at 10 mg/kg, po; assay type: ADME, organism-based; parameters: dose 10 mg/kg, route oral; details: in vivo; method in brief: as §1
[8] = Tmax in Sprague-Dawley rat at 10 mg/kg, po; assay type: ADME, organism-based; parameters: dose 10 mg/kg, route oral; details: in vivo; method in brief: as §1
[9] = AUC in Sprague-Dawley rat at 3 mg/kg, iv; assay type: ADME, organism-based; parameters: dose 3 mg/kg, route intravenous; details: plasma; method in brief: as §1
[10] = Oral bioavailability in Sprague-Dawley rat at 10 mg/kg; assay type: ADME, organism-based; details: in vivo; method in brief: as §1
[11] = target: T5, Voltage-gated inwardly rectifying potassium channel KCNH2 (Homo sapiens, UniProt Q12809); assay: Displacement of [3H]astemizole from human recombinant ERG expressed in HEK293 cells; assay type: cell-based
Method in brief: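 Binding was run in human recombinant HEK-293 cells with [3H]astemizole at 2 nM, incubated 75 min at 22 °C, with astemizole as reference. Nonspecific binding was taken with excess unlabelled ligand. Results were given as percent inhibition of control specific binding.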

[12] = target: T5, Voltage-gated inwardly rectifying potassium channel KCNH2; assay: Inhibition of human recombinant ERG expressed in HEK293 cells up to 100 uM after 5 to 10 mins by conventional whole-cell patch clamp assay; assay type: cell-based
Method in brief: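 Conventional whole-cell patch clamp on HEK-293 cells stably expressing hERG, cultured 1–7 days in DMEM/GlutaMax-1 + 10% FBS on collagen-coated dishes. Holding potential was −80 mV. Compound was superfused 5–10 min per concentration at rt (22–24 °C). Tail current amplitude was measured before and after superfusion. IC50 came from a logistic fit of the concentration-response.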

Cytochrome P450 2D6 = Cytochrome P450 2D6 (Homo sapiens, UniProt P10635); assay: Inhibition of human CYP2D6; assay type: ADME
Rattus norvegicus = assay: Analgesic activity in rat L5 and L6 spinal nerve ligation model assessed as reversal of thermal hyperalgesia at 30 mg/kg, ip after 60 mins; assay type: functional; details: route intraperitoneal

T5 sequence (Q12809 whole entry): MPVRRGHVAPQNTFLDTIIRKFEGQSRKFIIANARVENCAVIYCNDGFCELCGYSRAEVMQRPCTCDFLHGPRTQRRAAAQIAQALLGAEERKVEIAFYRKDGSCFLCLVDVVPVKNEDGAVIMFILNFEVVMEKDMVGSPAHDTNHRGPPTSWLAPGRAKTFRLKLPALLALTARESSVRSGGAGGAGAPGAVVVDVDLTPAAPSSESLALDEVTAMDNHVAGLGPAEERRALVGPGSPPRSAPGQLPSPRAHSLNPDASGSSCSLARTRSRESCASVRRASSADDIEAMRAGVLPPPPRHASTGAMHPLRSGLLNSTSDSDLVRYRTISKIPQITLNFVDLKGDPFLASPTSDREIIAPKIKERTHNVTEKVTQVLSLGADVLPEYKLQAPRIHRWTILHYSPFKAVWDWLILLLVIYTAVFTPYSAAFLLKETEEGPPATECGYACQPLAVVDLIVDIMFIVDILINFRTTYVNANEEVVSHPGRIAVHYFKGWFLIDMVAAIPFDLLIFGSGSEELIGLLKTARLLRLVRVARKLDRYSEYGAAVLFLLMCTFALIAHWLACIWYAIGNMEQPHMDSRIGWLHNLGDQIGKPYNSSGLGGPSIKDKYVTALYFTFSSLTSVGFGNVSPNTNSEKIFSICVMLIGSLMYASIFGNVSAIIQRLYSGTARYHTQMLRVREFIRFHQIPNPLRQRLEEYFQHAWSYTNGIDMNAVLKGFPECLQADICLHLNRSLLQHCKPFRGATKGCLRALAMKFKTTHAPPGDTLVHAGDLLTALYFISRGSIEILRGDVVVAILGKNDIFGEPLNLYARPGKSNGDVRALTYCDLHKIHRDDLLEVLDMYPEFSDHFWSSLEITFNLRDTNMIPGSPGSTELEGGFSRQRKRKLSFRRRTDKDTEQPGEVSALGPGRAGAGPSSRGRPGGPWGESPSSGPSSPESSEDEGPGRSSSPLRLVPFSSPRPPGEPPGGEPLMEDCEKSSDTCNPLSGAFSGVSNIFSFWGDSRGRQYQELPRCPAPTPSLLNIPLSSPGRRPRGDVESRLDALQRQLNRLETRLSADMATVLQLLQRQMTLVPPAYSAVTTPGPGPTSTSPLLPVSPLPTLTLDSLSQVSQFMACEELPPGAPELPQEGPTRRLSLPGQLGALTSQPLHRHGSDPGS
Sequence of Muscarinic acetylcholine receptor M3 (P20309 whole entry): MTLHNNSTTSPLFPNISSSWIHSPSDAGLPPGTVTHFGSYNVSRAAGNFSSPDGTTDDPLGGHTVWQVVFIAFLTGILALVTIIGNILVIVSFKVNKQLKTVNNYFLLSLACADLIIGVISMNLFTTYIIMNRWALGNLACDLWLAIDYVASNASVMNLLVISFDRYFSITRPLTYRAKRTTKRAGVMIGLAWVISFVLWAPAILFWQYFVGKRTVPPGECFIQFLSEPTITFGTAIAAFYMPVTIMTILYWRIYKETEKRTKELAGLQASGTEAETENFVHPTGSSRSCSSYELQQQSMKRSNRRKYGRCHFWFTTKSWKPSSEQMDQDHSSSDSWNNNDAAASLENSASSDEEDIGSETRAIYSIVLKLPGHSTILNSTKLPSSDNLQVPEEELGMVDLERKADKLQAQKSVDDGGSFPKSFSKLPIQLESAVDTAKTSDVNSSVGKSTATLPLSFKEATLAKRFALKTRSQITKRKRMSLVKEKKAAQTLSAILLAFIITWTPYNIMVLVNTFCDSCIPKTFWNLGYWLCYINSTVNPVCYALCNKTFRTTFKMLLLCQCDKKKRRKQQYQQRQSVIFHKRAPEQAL
Sequence of Cytochrome P450 2D6 (P10635 whole entry): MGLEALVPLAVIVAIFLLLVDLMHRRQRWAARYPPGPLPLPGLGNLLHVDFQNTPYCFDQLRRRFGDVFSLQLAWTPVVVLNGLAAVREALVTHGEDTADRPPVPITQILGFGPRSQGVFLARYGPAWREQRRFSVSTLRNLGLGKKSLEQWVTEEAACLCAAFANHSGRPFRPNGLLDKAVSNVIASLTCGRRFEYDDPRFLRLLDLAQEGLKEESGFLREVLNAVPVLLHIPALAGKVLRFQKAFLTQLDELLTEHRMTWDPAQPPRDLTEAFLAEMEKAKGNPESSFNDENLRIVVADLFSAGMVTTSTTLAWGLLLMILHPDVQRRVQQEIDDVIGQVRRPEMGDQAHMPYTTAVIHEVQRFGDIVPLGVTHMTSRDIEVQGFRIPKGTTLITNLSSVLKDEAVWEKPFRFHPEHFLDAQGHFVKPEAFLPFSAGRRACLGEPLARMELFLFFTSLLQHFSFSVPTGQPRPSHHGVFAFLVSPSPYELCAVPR

## N=C(Nc1ccc2c(c1)CCN2C1CCNCC1)c1cccs1
[1]
  half-life: 720 min
[2]
  IC50: 1900 nM
[3]
  IC50: 24 µM
[4]
  IC50: 11 µM
[5]
  IC50: 3.6 µM
[6]
  IC50: 4.5 µM
[7]
  Cmax: 101 ng/mL
[8]
  Tmax: 2 h
[9]
  AUC: 95.2 ng·h/mL
[10]
  bioavailability: 91%
[11]
  IC50: 160 µM
[12]
  inhibition (INH): Not Active
Cytochrome P450 2D6
  IC50: 750 nM
Rattus norvegicus
  Activity: 71%

Reference: ChEMBL document CHEMBL2203205 (Eur J Med Chem, 2012)
